These results are taken from paper PMC6120730 (ACS Omega, 2018).

SMILES strings stand for the structures. Values after ≈ are worked out from the molar mass of the structure shown. Like-named read-outs stand apart in the source and are kept apart here.

Series [1] concerns P. falciparum 3D7 parasites. The series is described as follows: P. falciparum 3D7 growth assay. The format is cell-based. The settings on record: Pf3D7 EC50 relative to 1.
Series [2] can be described thus: Kinetic aqueous solubility by nephelometry, pH 6.5. The format is physicochemical. The settings on record: phosphate buffer, pH 6.5, aqueous buffer, kinetic from dmso stock. The essentials:
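Test compound in DMSO was spiked into pH 6.5 phosphate buffer (final DMSO 1 v/v %) and incubated 30 min at room temperature. A solubility range was assigned by nephelometry.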

Series [3] in a line: In vitro metabolism in human liver microsomes. It is filed as in vitro ADME. The note with it: for microsomal CLint: human, liver microsomes; for predicted Eh (H): predicted hepatic extraction ratio, human liver microsomes. The essentials:
(§1)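 Liver microsomes at 0.4 or 0.5 mg/mL protein were incubated at 37 °C with 0.5 or 1 μM test compound. Remaining compound in the supernatant was quantified by LC–MS at time points over 0–60 min. In vitro CLint and predicted hepatic extraction ratio were calculated from the depletion data.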

Series [4] can be described thus: In vitro metabolism in mouse liver microsomes. The settings on record: for predicted Eh (M): predicted hepatic extraction ratio, mouse liver microsomes. It is filed as in vitro ADME. An outline of the steps:
as §1

The conditions of series [5]: pH 7.4; previously reported; cited from earlier work.
For series [6] the following is noted: previously reported; cited from earlier work.
For series [7] the following is noted: human liver microsomes; previously reported; cited from earlier work.
The conditions of series [8]: mouse liver microsomes, previously reported, cited from earlier work; for predicted Eh (M): predicted hepatic extraction ratio.
For series [9] the following is noted: mouse, oral, 10 mg/kg, plasma concentrations; cited from earlier work.
Series [10] can be described thus: Mouse pharmacokinetics after oral administration. It is filed as in vivo. An outline of the steps:
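Both arms used a single oral gavage dose. Plasma arm: male Swiss outbred mice, 20 mg/kg as a suspension in 0.5% CMC, 0.5% benzyl alcohol and 0.4% Tween 80. Plasma was sampled over 24 h and measured by LC–MS. Blood arm: 10 mg/kg in 0.1% methylcellulose. Serial blood was taken 0.5–24 h, lysed with water and analysed by LC–MS/MS. Parameters came from noncompartmental analysis.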

Series [11] has as its system P. falciparum Pf3D7^0087/N9. The series is described as follows: SCID mouse model of P. falciparum infection. The format is in vivo. The essentials:
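NOD-scid IL2Rγnull mice (23–36 g) engrafted with human erythrocytes were infected iv with 20 × 10^6 Pf3D7^0087/N9 parasites. Test compound in 1% methylcellulose was given by oral gavage once daily for 4 days from day 3 (10–60 mg/kg), with actual doses verified by measuring the formulations. Parasitemia was measured by FACS and blood drug by LC–MS–MS. ED90 was set on day 7.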

Setting [12] is: male, Swiss outbred, plasma, 20 mg/kg.

What is called kinetic solubility is solubility judged after dilution from a stock solution rather than from solid. One may read the microsomal CLint as a measure of how fast metabolising enzymes remove a compound, apart from limits set by blood flow. As to `Cc1nc(NC2CCc3ccc(Cl)cc3C2)c2c(C)noc2n1` (centres unmarked) [Compound 9, N-(7-Chloro-1,2,3,4-tetrahydronaphthalen-2-yl)-3,6-dimethylisoxazolo[5,4-d]pyrimidin-4-amine], the “fold less potent than 1 on P. falciparum parasites” value in series [1] is on record as 2–4 fold. For the same compound, in series [2], the solubility (kinetic) at 30 min was in the range of 1.6 to 3.1 µg/mL (≈ 4.87 to 9.43 µM). In addition, the microsomal CLint is 36 µL/min/mg in series [3] and 183 µL/min/mg in series [4] (mouse, liver microsomes). In addition, the “predicted Eh (H)” value in [3] was 0.59. In series [4], the “predicted Eh (M)” value is 0.89.

Turning to `Cc1cc(Nc2ccc(C(F)(F)F)nc2)n2nc(C(C)(F)F)nc2n1` [Compound 2], in series [5], the “log DpH7.4” value is 2.5. The “kinetic solubility pH 6.5” value in [6] was over 100 μg/mL. Besides, in series [7], the “CLint (H)” value is recorded as 2.2 μL/min/mg protein. In series [8], the “CLint (M)” value was under 7 μL/min/mg protein and the “predicted Eh (M)” value is on record as under 0.01.

With `Cc1cc(Nc2ccc(S(F)(F)(F)(F)F)cc2)n2nc(C(C)(F)F)nc2n1` [Compound 1], the “kinetic solubility pH 6.5” value in series [6] is given as 12.5–25 μg/mL. Besides, in [7], the “CLint (H)” value is 4.3 μL/min/mg protein. For the same compound, in [8], the “CLint (M)” value was 2.8 μL/min/mg protein and the “predicted Eh (M)” value is <0.2/<0.2. Further, the AUCinf in series [9] was 23 µM·h.

One may read the AUC(0-inf) as the area under the concentration-time curve extrapolated to infinity. A higher AUC(0-inf) goes with high exposure. In general, Cmax refers to the highest concentration seen after dosing. What is called Tmax is the time from dosing to the highest level. Regarding `Cc1nc(Nc2ccc(S(F)(F)(F)(F)F)cc2)c2c(C)noc2n1` [Compound 14, 3,6-Dimethyl-N-(4-(pentafluoro-l6-sulfanyl)phenyl)isoxazolo[5,4-d]pyrimidin-4-amine], the “fold less potent than 1 on P. falciparum parasites” value in [1] is 2–4 fold. This compound had a kinetic solubility at 30 min in [2] of 6.3 to 12.5 µg/mL (≈ 17.2 to 34.1 µM). For the same compound, in [3], the microsomal CLint stood at 20 µL/min/mg and the “predicted Eh (H)” value is recorded as 0.44. In addition, in [4] (mouse, liver microsomes), the microsomal CLint was 38 µL/min/mg. The “predicted Eh (M)” value in series [4] is given as 0.63. Further, in series [10] (whole blood, 10 mg/kg), the AUC(0-inf) stood at 3.8 µM·h, the Cmax worked out at 1300 nM and the Tmax was 45 min. For the same compound, in [11] (SCID mice, oral QD for 4 days, data collected 24 h after the last dose), the “ED90 (90% reduction in parasitemia)” value was about 63 mg/kg. The “ED90 fold higher than that for 1” value in series [11] (same SCID model, once daily (QD) dosing, comparison with 1 from ref 26) is at least 8 fold.

`Cc1nc(NC2CCc3cc(Cl)ccc3C2)c2c(C)noc2n1` (centres unmarked) [Compound 10, N-(6-Chloro-1,2,3,4-tetrahydronaphthalen-2-yl)-3,6-dimethylisoxazolo[5,4-d]pyrimidin-4-amine] had a kinetic solubility at 30 min in series [2] of 1.6 to 3.1 µg/mL (≈ 4.87 to 9.43 µM). In series [3], the microsomal CLint was found to be 23 µL/min/mg and the “predicted Eh (H)” value is 0.47. In series [4] (mouse, liver microsomes), the microsomal CLint worked out at 179 µL/min/mg. For the same compound, the “predicted Eh (M)” value in series [4] is listed as 0.89.

In [2], `Cc1nc(NC2CCc3cc(Br)ccc3C2)c2c(C)noc2n1` (centres unmarked) [Compound 12, N-(6-Bromo-1,2,3,4-tetrahydronaphthalen-2-yl)-3,6-dimethylisoxazolo[5,4-d]pyrimidin-4-amine] showed a solubility (kinetic) at 30 min of under 1.6 µg/mL. For the same compound, the microsomal CLint in series [3] amounted to 19 µL/min/mg; in [4] (mouse, liver microsomes) it was 138 µL/min/mg. For the same compound, the “predicted Eh (H)” value in series [3] is recorded as 0.42. The “predicted Eh (M)” value in series [4] is 0.86.

Compound `Cc1nc(Nc2ccc(C(F)(F)F)cc2)c2c(C)noc2n1` [Compound 15, 3,6-Dimethyl-N-(4-(trifluoromethyl)phenyl)isoxazolo[5,4-d]pyrimidin-4-amine] displayed a kinetic solubility at 30 min in series [2] of 6.3 to 12.5 µg/mL (≈ 20.4 to 40.5 µM). Also, in series [3], the microsomal CLint amounted to 24 µL/min/mg and the “predicted Eh (H)” value is 0.48. The same compound gave a microsomal CLint in series [4] (mouse, liver microsomes) of 28 µL/min/mg. In addition, the “predicted Eh (M)” value in series [4] is on record as 0.55.

In series [2], `Cc1nc(Nc2ccc(C(F)(F)F)nc2)c2c(C)noc2n1` [Compound 16, 3,6-Dimethyl-N-(6-(trifluoromethyl)pyridin-3-yl)isoxazolo[5,4-d]pyrimidin-4-amine] had a solubility (kinetic) at 30 min of 25 to 50 µg/mL (≈ 80.8 to 162 µM). Moreover, the microsomal CLint is 8 µL/min/mg in series [3] and 13 µL/min/mg in [4] (mouse, liver microsomes). Also, the “predicted Eh (H)” value in series [3] was 0.25. In addition, in [4], the “predicted Eh (M)” value is listed as 0.36.

The compound `Cc1nc(NC2Cc3cc(F)c(F)cc3C2)c2c(C(F)(F)F)noc2n1` [Compound 30, N-(5,6-Difluoro-2,3-dihydro-1H-inden-2-yl)-6-methyl-3-(Trifluoromethyl)isoxazolo[5,4-d]pyrimidin-4-amine] showed a solubility (kinetic) at 30 min in series [2] of 1.6 to 3.1 µg/mL (≈ 4.32 to 8.37 µM). Besides, in [3], the microsomal CLint came out at 26 µL/min/mg and the “predicted Eh (H)” value was 0.5. The compound also showed an intrinsic clearance (microsomal CLint) in series [4] (mouse, liver microsomes) of 328 µL/min/mg. In addition, in series [4], the “predicted Eh (M)” value is reported as 0.93.

In series [3], `Cc1nc(Nc2ccc(C)c(Cl)c2)c2c(C)noc2n1` [Compound 3] yielded a microsomal CLint of 6.2 µL/min/mg. In [4] (mouse, liver microsomes), the “CLint (M)” value was “rapidly metabolized” and the microsomal CLint is 28 µL/min/mg.

`Cc1noc2nc(C(F)(F)F)nc(Nc3ccc(S(F)(F)(F)(F)F)cc3)c12` [Compound 36, 3-Methyl-N-(4-(pentafluoro-l6-sulfanyl)phenyl)-6-(trifluoromethyl)isoxazolo[5,4-d]pyrimidin-4-amine] came in with a solubility (kinetic) at 30 min in [2] of 1.6 to 3.1 µg/mL (≈ 3.81 to 7.38 µM). Also, in [3], the microsomal CLint turned out to be 10 µL/min/mg and the “predicted Eh (H)” value is 0.28. For the same compound, the microsomal CLint in [4] (mouse, liver microsomes) was 26 µL/min/mg. Further, the “predicted Eh (M)” value in series [4] is 0.53.

In the case of `Cc1noc2nc(C(F)(F)F)nc(Nc3ccc(C(F)(F)F)cc3)c12` [Compound 35, 3-Methyl-6-(trifluoromethyl)-N-(4-(trifluoromethyl)phenyl)isoxazolo[5,4-d]pyrimidin-4-amine], the solubility (kinetic) at 30 min in [2] was 1.6 to 3.1 µg/mL (≈ 4.42 to 8.56 µM). In series [3], the microsomal CLint was 18 µL/min/mg and the “predicted Eh (H)” value was 0.41. The compound also registered a microsomal CLint in series [4] (mouse, liver microsomes) of 36 µL/min/mg. Also, the “predicted Eh (M)” value in [4] was 0.61.

`Cc1nc(Nc2ccc(S(F)(F)(F)(F)F)cc2)c2c(C(F)(F)F)noc2n1` [Compound 32, 6-Methyl-N-(4-(pentafluoro-l6-sulfanyl)phenyl)-3-(trifluoromethyl)isoxazolo[5,4-d]pyrimidin-4-amine]: the kinetic solubility at 30 min in series [2] was under 1.6 µg/mL. Moreover, the microsomal CLint in series [3] turned out to be 13 µL/min/mg; in [4] (mouse, liver microsomes), 73 µL/min/mg. Also, the “predicted Eh (H)” value in series [3] is reported as 0.34. For the same compound, the “predicted Eh (M)” value in [4] is 0.76.

As to `Cc1nc(NC2CCc3ccc(Br)cc3C2)c2c(C)noc2n1` (centres unmarked) [Compound 11, N-(7-Bromo-1,2,3,4-tetrahydronaphthalen-2-yl)-3,6-dimethylisoxazolo[5,4-d]pyrimidin-4-amine], in series [1], the “fold less potent than 1 on P. falciparum parasites” value is 2–4 fold. This compound also gave a kinetic solubility at 30 min in series [2] of under 1.6 µg/mL. Besides, in series [3], the microsomal CLint was determined as 32 µL/min/mg and the “predicted Eh (H)” value is 0.56. This compound also registered an intrinsic clearance (microsomal CLint) in series [4] (mouse, liver microsomes) of 233 µL/min/mg. For the same compound, the “predicted Eh (M)” value in series [4] is 0.91.

In series [2], `Cc1nc(NC2Cc3cc(F)c(F)cc3C2)c2c(C)noc2n1` [Compound 13, N-(5,6-Difluoro-2,3-dihydro-1H-inden-2-yl)-3,6-dimethylisoxazolo[5,4-d]pyrimidin-4-amine] registered a kinetic solubility at 30 min of 3.1 to 6.3 µg/mL (≈ 9.8 to 19.9 µM). In series [3], the intrinsic clearance (microsomal CLint) stood at 17 µL/min/mg and the “predicted Eh (H)” value is listed as 0.39. The compound further returned a microsomal CLint in series [4] (mouse, liver microsomes) of 143 µL/min/mg. Moreover, the “predicted Eh (M)” value in [4] is on record as 0.86. For the same compound, in series [10] (setting [12]), the area under the curve AUC(0-inf) is 4.2 µM·h, the maximum concentration (Cmax) is 2100 nM and the Tmax turned out to be 60 min.

Take `Cc1nc(Nc2ccc(C(F)(F)F)cc2)c2c(C(F)(F)F)noc2n1` [Compound 31, 6-Methyl-3-(trifluoromethyl)-N-(4-(trifluoromethyl)phenyl)isoxazolo[5,4-d]pyrimidin-4-amine]: the kinetic solubility at 30 min in series [2] lay within 1.6 to 3.1 µg/mL (≈ 4.42 to 8.56 µM). In addition, in [3], the microsomal CLint worked out at 13 µL/min/mg and the “predicted Eh (H)” value is 0.33. This compound registered an intrinsic metabolic clearance (microsomal CLint) in series [4] (mouse, liver microsomes) of 76 µL/min/mg. Further, the “predicted Eh (M)” value in series [4] was 0.77.
